Test results published in ChEMBL document CHEMBL1123210, “Cycloheximide analogues as potential anticonvulsants” (J Med Chem, 1986).
The source made the active and inactive calls.

Assays:
Mus musculus [1] = assay: Inhibition of subcutaneous pentylenetetrazole induced seizures in mice 4 hr following i.p. administration; Inactive.; type: functional, organism-based
Mus musculus [2] = organism: Mus musculus; assay: Number of mice exhibiting toxicity out of four (4) mice was measured by using rotarod test.; type: organism-based; details: in vivo
Method in brief: (§1)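 Neurotoxicity was scored in the rotorod test in mice given doses up to 600 mg/kg. The value is the number of animals out of four showing toxicity. It was recorded for both the initial screen and the repeat pentylenetetrazol screen.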

Mus musculus [3] = assay: Compound was tested for subcutaneous pentylenetetrazole seizure test in mice after administration intraperitoneally at 0.5 hr; IA is Inactive; type: functional, organism-based
Mus musculus [4] = assay: (§2) Compound was tested for maximal electroshock seizure test in mice 0.5 hr after administration.; type: functional
Mus musculus [5] = assay: (§3) Compound was tested for maximal electroshock seizure test in mice 4 hr after administration; IA is Inactive; type: functional, organism-based
Mus musculus [6] = assay: (§4) Compound was tested for subcutaneous pentylenetetrazole seizure test in mice after administration intraperitoneally at 0.5h.; type: functional
Mus musculus [7] = assay: (§5) Compound was tested for the lowest dose which protected half of the mice in pentylenetetrazole seizure test 0.5 hr after ip administration of the compound; type: functional
Method in brief: (§6)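 This was a repeat of the subcutaneous pentylenetetrazol screen in mice (85 mg/kg s.c.). Endpoint was prevention of clonic seizures, four animals per dose at 30, 100, 300 or 600 mg/kg. The value is the lowest dose at which at least half of the four animals were protected.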

Mus musculus [8] = assay: Number of mice exhibiting toxicity out of four (4) mice in repeated subcutaneous pentylenetetrazole seizure test was measured by using rotarod test; type: organism-based; details: in vivo; method in brief: as §1
Mus musculus [9] = assay: Compound was tested for maximal electroshock seizure test in mice 0.5 hr after administration; IA is Inactivev; type: functional, organism-based
Mus musculus [10] = assay: Compound was tested for maximal electroshock seizure test in mice 4 hr after administration.; type: functional
Mus musculus [11] = assay: Inhibition of maximal electroshock induced seizures in mice 4 hr after administration; Inactive.; type: functional, organism-based
Mus musculus [12] = assay: Compound was tested for maximal electroshock seizure test in mice 0.5 hr after administration; IA is Inactive; type: functional, organism-based
Mus musculus [13] = assay: (§7) Compound was tested for subcutaneous pentylenetetrazole seizure test in mice after administration intraperitoneally at 4h.; type: functional
Mus musculus [14] = assay: Compound was tested for the lowest dose which protected half of the mice in pentylenetetrazole seizure test 4 hr after ip administration of the compound; IA is Inactive; type: functional, organism-based; method in brief: as §6
Mus musculus [15] = assay: Compound was tested for subcutaneous pentylenetetrazole seizure test in mice after administration intraperitoneally at 4h.; IA is Inactive; type: functional, organism-based
Mus musculus [16] = assay: as §3; type: functional, organism-based; remark: listed apart in the source
Method in brief: (§8)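 Mice, four per dose level, screened at 30, 100, 300 and 600 mg/kg and read at 0.5 h and 4 h after dosing. End point is prevention of tonic hindlimb extension after maximal electroshock. Activity is the lowest dose at which at least one of four animals is protected.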

Mus musculus [17] = assay: as §2; type: functional; method in brief: as §8; remark: listed apart in the source
Mus musculus [18] = assay: as §4; type: functional; remark: listed apart in the source
Method in brief: (§9)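 Mice, four per dose level, screened at 30, 100, 300 and 600 mg/kg and read at 0.5 h and 4 h after dosing. End point is prevention of minimal threshold (clonic) seizures induced by pentylenetetrazol 85 mg/kg sc. Activity is the lowest dose at which at least one of four animals is protected.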

Mus musculus [19] = assay: as §5; type: functional; remark: listed apart in the source
Method in brief: (§10)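 Repeat pentylenetetrazol screen (85 mg/kg sc, clonic seizure end point) in four mice per dose, at 30, 100, 300 and 600 mg/kg, read at 0.5 h and 4 h. The value is the lowest dose at which at least half of the four animals were protected. A few cases were rescreened at 100, 250, 450 and 600 mg/kg or used only three animals.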

Mus musculus [20] = assay: as §7; type: functional; method in brief: as §9; remark: listed apart in the source
Mus musculus [21] = assay: (§11) Compound was tested for the lowest dose which protected half of the mice in pentylenetetrazole seizure test 4 hr after ip administration of the compound; type: functional; method in brief: as §10
Mus musculus [22] = assay: Compound was tested for the lowest dose which protected half of the mice in pentylenetetrazole seizure test 0.5 hr after ip administration of the compound; IA is Inactive; type: functional, organism-based; method in brief: as §6
Mus musculus [23] = assay: as §11; type: functional; method in brief: as §6; remark: listed apart in the source

Structure (SMILES) | scMet (Mus musculus [1]) | Toxicity (Mus musculus [2]) | scMet (Mus musculus [3]) | scMet (Mus musculus [6]) [mg/kg] | scMet (Mus musculus [7]) [mg/kg] | Toxicity (Mus musculus [8]) | MES (Mus musculus [11]) | MES (Mus musculus [12]) | further results
C[C@H]1CCCC([C@H](O)CC2CC(=O)N(C)C(=O)C2)[C@H]1O (stereo not given in full) | inactive | 0 | inactive | – | – | – | – | – | MES (Mus musculus [4]): 600 mg/kg; MES (Mus musculus [5]): inactive
C[C@@H]1CC(C(=O)CC2CC(=O)N(C)C(=O)C2)C(=O)[C@@H](C)C1 (stereo not given in full) | inactive | 1 | – | 600 | 600 | 1 | – | – | MES (Mus musculus [9]): inactive; MES (Mus musculus [10]): 600 mg/kg
C[C@H]1CCC(=O)C(C(=O)CC2CC(=O)N(C)C(=O)C2)C1 (stereo not given in full) | inactive | – | inactive | – | – | – | inactive | inactive | –
C[C@H]1CC[C@H](O)C([C@H](O)CC2CC(=O)NC(=O)C2)C1 (stereo not given in full) | – | 0 | – | 30 | 30 | 0 | inactive | inactive | scMet (Mus musculus [13]): 600 mg/kg; MES (Mus musculus [14]): inactive
C[C@@H]1CC(C2CC(CC(=O)NCc3ccccc3)CC(=O)O2)[C@@H](O)[C@@H](C)C1 (stereo not given in full) | inactive | – | inactive | – | – | – | inactive | inactive | –
O=C1CC(CC(=O)C2CCCCC2=O)C(=O)N1 (stereo not given) | – | 0 | – | 600 | 600 | 0 | inactive | inactive | scMet (Mus musculus [15]): inactive
C[C@H]1CCC(=O)C(C(=O)CC2CC(=O)NC(=O)C2)C1 (stereo not given in full) | inactive | – | inactive | – | – | – | inactive | inactive | –
O=C1CC(CC(=O)C2CCCCC2=O)CC(=O)N1 (stereo not given) | inactive | 0 | – | 600 | 600 | – | inactive | inactive | –
C[C@H]1CC(C(=O)CC2CC(=O)NC(=O)C2)C(=O)[C@@H](C)C1 (stereo not given in full) | inactive | – | inactive | – | – | – | inactive | inactive | –
C[C@H]1CC([C@H](O)CC2CC(=O)N(Cc3ccccc3)C(=O)C2)[C@@H](O)[C@@H](C)C1 (stereo not given in full) | inactive | – | inactive | – | – | – | inactive | inactive | –
C[C@H]1CC([C@H](O)CC2CC(=O)N(C)C(=O)C2)[C@@H](O)[C@@H](C)C1 (stereo not given in full) | inactive | 0 | inactive | – | – | – | inactive | – | MES (Mus musculus [4]): 600 mg/kg
C[C@@H]1CC([C@H](O)CC2CC(=O)NC(=O)C2)C(=O)[C@@H](C)C1 (stereo not given in full) | – | 1 | – | – | – | 0 animals | – | – | MES (Mus musculus [16]): inactive; MES (Mus musculus [17]): 600 mg/kg; scMet (Mus musculus [18]): 100 mg/kg; scMet (Mus musculus [19]): 100 mg/kg; scMet (Mus musculus [20]): 300 mg/kg; scMet (Mus musculus [21]): 300 mg/kg
CN1C(=O)CC(CC(=O)C2CCCCC2=O)CC1=O (stereo in doubt; 2e) | inactive | – | inactive | – | – | – | inactive | inactive | –
C[C@H]1CC[C@H](O)C([C@H](O)CC2CC(=O)N(C)C(=O)C2)C1 (stereo not given in full) | inactive | 4 | inactive | – | – | – | inactive | – | MES (Mus musculus [4]): 600 mg/kg
O=C1CC(C[C@@H](O)C2CCCC[C@@H]2O)CC(=O)N1 (stereo not given in full) | inactive | 0 | – | 100 | 600 | 0 | inactive | inactive | –
CC1CCCC(C(=O)CC2CC(=O)N(C)C(=O)C2)C1=O (stereo in doubt; 2g) | – | – | – | – | – | – | inactive | – | MES (Mus musculus [4]): 600 mg/kg
C[C@@H]1CCc2c(c(CC3CC(=O)NC(=O)C3)nn2-c2ccccc2)C1 | – | 0 | inactive | – | – | – | inactive | inactive | scMet (Mus musculus [13]): 30 mg/kg; MES (Mus musculus [22]): inactive
C[C@@H]1CCC(=O)C(C(=O)CC2CC(=O)NC2=O)C1 (stereo not given in full) | inactive | 2 | – | 600 | 600 | 1 | inactive | – | MES (Mus musculus [4]): 600 mg/kg
CN1C(=O)CC(C[C@@H](O)C2CCCC[C@@H]2O)CC1=O (stereo not given in full) | inactive | – | inactive | – | – | – | inactive | inactive | –
C[C@H]1CC([C@H](O)CC2CC(=O)NC(=O)C2)[C@@H](O)[C@@H](C)C1 (stereo not given in full) | – | 1 | – | 100 | 100 | 0 | inactive | inactive | scMet (Mus musculus [23]): 600 mg/kg; scMet (Mus musculus [13]): 600 mg/kg
CC(=O)O[C@H](CC1CC(=O)N(C)C(=O)C1)C1C[C@@H](C)C[C@H](C)C1=O (stereo not given in full) | inactive | – | inactive | – | – | – | inactive | inactive | –
C[C@H]1CCCC(C(=O)CC2CC(=O)NC(=O)C2)C1=O (stereo not given in full) | inactive | 0 | – | 300 | – | 0 | inactive | inactive | MES (Mus musculus [7]): 100 mg/kg
